Drawing on ChEMBL document CHEMBL4513216, “Probing the Open Global Health Chemical Diversity Library for Multistage-Active Starting Points for Next-Generation Antimalarials” (ACS Infect Dis, 2020), this text covers cytotoxicity for 41 compounds.

The nature of the data set: Toxicity liver stage against HepG2, at 10uM. Format: cell-based. Details: test concentration 10 uM, cell line HepG2-A16-CD81EGFP. As to conditions: human, HepG2-A16-CD81EGFP cells; read-out: INHIBITION
An outline of the steps:
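Uninfected HepG2-A16-CD81EGFP cells, 3 × 10^3 per well, 1536-well, plated on prespotted compound at 10 μM final, parasite-free screening media added to match infected plates; puromycin 10 μM positive, DMSO 0.5% negative; run in parallel with 48 h PbLuc assay at 37 °C, 5% CO2; viability by CellTiter-Glo luminescence, normalized to controls.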
With `COC(=O)c1ccc2c(-c3ccnc(NCCO)n3)c[nH]c2c1`, the cytotoxicity at 10 µM is -12.8%.
For `CN(C)Cc1nnc2n1CCN(Cc1cccnc1)C2` the value was -0.588%; for `CN(C)C(=O)c1nn(C)c2c1CN(Cc1ccoc1)C2`, -6.28%; for `Cc1cnc(C(=O)N2CCCC3(CCN(c4cnn(C)c4)C3=O)C2)cn1` (stereo unspecified), -5.79%.
As for `Cn1cc(N2CCC3(CCCN(C(=O)c4ccnn4C)C3)C2=O)cn1` (stereo unspecified), the cytotoxicity at 10 µM is -1.55%.
For `O=C(O)c1ccccc1-c1ccc(CN2CCC(CO)CC2)cn1` the value was 2.45%.
For `CN1CCC(c2nccnc2Nc2cnccn2)CC1` the value was -4.27%; for `CC(=O)N1CCC(c2cccc(Oc3ccccc3)n2)CC1`, -0.0757%; for `COCCN1CCCC(c2ncc(C(=O)N(C)C)c(C)n2)C1` (stereo unspecified), -1.21%.
For `CN(Cc1ccc(F)cc1)CC1(O)CCN(C(=O)c2ccn(C)n2)C1` (stereo unspecified) the value was -6.41%; for `CC1CCCCN1c1nc2c(c(=O)[nH]1)CCN(Cc1ccc(O)cc1)C2` (stereo unspecified), 5.74%.
On to `COCc1ccccc1C(=O)NS(=O)(=O)CCCC#N`, for which the cytotoxicity at 10 µM came out at 5.24%.
Take `COCCCN(Cc1ccncc1)c1cc(C)ncn1`: the cytotoxicity at 10 µM came out at 3.35%.
As to `CCCS(=O)(=O)NCC(C)c1ccc(F)c(F)c1` (stereo unspecified), the cytotoxicity at 10 µM is -6.82%.
For `CC(C)S(=O)(=O)c1ccccc1C(=O)NCC1Cc2ccccc2O1` (stereo unspecified) the value was 5.87%.
For `Cc1nc(CCNC(C)c2ccc3c(c2)OCCCO3)cs1` (stereo unspecified) the value was 3.3%; for `CC(=O)Nc1nc(C(=O)NCCOc2cccc(C)c2)cs1`, -0.794%; for `CNC(=O)c1ccc(OC)c(NCc2noc(-c3cccs3)n2)c1`, 2.76%.
For `CC(CNC(=O)c1c[nH]nn1)Oc1ccccc1Br` (stereo unspecified) the value was -0.509%; for `CCCC(=O)NCC(=O)NC(c1ccc(Cl)cc1)C(F)(F)F` (stereo unspecified), -3.63%.
On to `NC(=O)[C@H]1CCCN(c2nccc(-c3ccncc3)n2)C1`, for which the cytotoxicity at 10 µM is -5.03%.
For the compound `O=C(c1cc(COc2ccc3c(c2)OCO3)[nH]n1)N1CCOCC1`, the cytotoxicity at 10 µM was -5.21%.
As for `COCCCn1ccnc1-c1cnc(OC)nc1`, the cytotoxicity at 10 µM is -13.6%.
For `COc1ccc(Cc2nnc(SC)o2)cc1OC` the value was -13.8%; for `Cc1c(NC(=O)c2noc3c2CCCC3)cnn1C`, -5.41%; for `CC(C)Cc1cc(NC(=O)c2ccccc2)n(C)n1`, -3.37%.
For `Cc1cnc(CN(C)C2CCCN(Cc3noc(C4CC4)n3)C2)cn1` (stereo unspecified) the value was -2.13%; for `Cc1cnn(C2CN(CC(=O)NCCc3c[nH]c4ccccc34)C2)c1`, -4.01%; for `CC(=O)N1CCCN(C(=O)CCc2c(C)nc3ccnn3c2C)CC1`, -3.12%.
As for `N#Cc1ccccc1N1CCCN(C(=O)NCc2cc[nH]n2)CC1`, the cytotoxicity at 10 µM was 0.428%.
For `CC(=O)N(Cc1noc(C2CC2)n1)C1CCN(Cc2ccccn2)C1` (stereo unspecified) the value was -5.72%; for `Cc1ccc(Cl)cc1N1CCC(CNC(=O)Cn2cccn2)C1` (stereo unspecified), -6.72%.
For `Cc1nccn1CCCC(=O)N1CCCN(c2cccnn2)CC1` the value was -9.35%.
With `CC1CN(C)CCN1C(=O)c1ccn(-c2cccc(Cl)c2)n1` (stereo unspecified), the cytotoxicity at 10 µM is -26.3%.
For `CC(C)C(Sc1nnc(C2CC2)n1C1CC1)C(=O)NCc1cccnc1` (stereo unspecified) the value was -11.2%; for `Cc1ccc(S(=O)(=O)N2CCOc3ccccc32)cc1C(=O)O`, -0.524%.
On to `CC(C)n1ccnc1CN1CCCN(C(=O)c2cccnc2O)CC1`, for which the cytotoxicity at 10 µM came to 1.74%.
With `CCc1nc(C2CCCN2CCc2ccccn2)no1` (stereo unspecified), the cytotoxicity at 10 µM was -7.03%.
On to `CCOc1nnc(CN2CCOC(CNc3cccnn3)C2)s1` (stereo unspecified), for which the cytotoxicity at 10 µM was determined as 1.82%.
Turning to `CCn1cnnc1CNC(=O)NC(C)C(C)C` (stereo unspecified), the cytotoxicity at 10 µM was -6.15%.
As to `CCCN(Cc1cccnc1)C1CC(C)(C)NC(C)(C)C1`, the cytotoxicity at 10 µM is -4.47%.
